# The source made the active and inactive calls. The rule behind the calls is not given here.
# What was measured:
# [1] = target: RAC-beta serine/threonine-protein kinase (Homo sapiens) (UniProt P31751); assay: Inhibition of AKT2 (unknown origin) at 0.49 uM relative to control
# [2] = target: Receptor tyrosine-protein kinase erbB-4 (Homo sapiens) (UniProt Q15303); assay: Inhibition of HER4 (unknown origin) at 0.49 uM relative to control
# HepG2 = assay: Inhibition of human recombinant BMP6-stimulated hepcidin mRNA expression in human HepG2 cells after 6 hrs by qRT-PCR analysis; assay type: functional, cell-based; conditions: HepG2, 6 h
# [3] = Cmax in C57BL/6J mouse at 30 mg/kg, po by LC-MS/MS analysis; assay type: ADME, organism-based; design: dose 30 mg/kg, route oral; conditions: in vivo
# [4] = target: Casein kinase I isoform gamma-2 (Homo sapiens) (UniProt P78368); assay: Inhibition of Casein kinase 1g2 (unknown origin) at 0.45 uM relative to control
# [5] = Metabolic stability in mouse liver microsomes assessed as parent compound remaining at 1 uM after 0.5 hrs by LC-MS/MS analysis; assay type: ADME, microsome; conditions: read-out: Stability
# [6] = tested on: Proto-oncogene tyrosine-protein kinase receptor Ret (Homo sapiens), P07949 [Y791F]; assay: Inhibition of RET Y791F mutant (unknown origin) at 0.45 uM relative to control
# [7] = target: Protein kinase C eta type (Homo sapiens) (UniProt P24723); assay: Inhibition of PKC-eta (unknown origin) at 0.45 uM relative to control
# [8] = tested on: Fibroblast growth factor receptor 4 (Homo sapiens), P22455 [V550L]; assay: Inhibition of FGFR4 V550L mutant (unknown origin) at 0.45 uM relative to control
# [9] = Tmax in C57BL/6J mouse at 30 mg/kg, po by LC-MS/MS analysis; assay type: ADME, organism-based; conditions: in vivo
# [10] = tested on: Tyrosine-protein kinase ABL1 (Homo sapiens), P00519 [Y253F]; assay: Inhibition of ABL1 Y253F mutant (unknown origin) at 0.45 uM relative to control
# [11] = target: T1, Serine/threonine-protein kinase D2 (Homo sapiens) (UniProt Q9BZL6); assay: Inhibition of PKD2 (unknown origin) at 0.45 uM relative to control
# T1 sequence (whole entry): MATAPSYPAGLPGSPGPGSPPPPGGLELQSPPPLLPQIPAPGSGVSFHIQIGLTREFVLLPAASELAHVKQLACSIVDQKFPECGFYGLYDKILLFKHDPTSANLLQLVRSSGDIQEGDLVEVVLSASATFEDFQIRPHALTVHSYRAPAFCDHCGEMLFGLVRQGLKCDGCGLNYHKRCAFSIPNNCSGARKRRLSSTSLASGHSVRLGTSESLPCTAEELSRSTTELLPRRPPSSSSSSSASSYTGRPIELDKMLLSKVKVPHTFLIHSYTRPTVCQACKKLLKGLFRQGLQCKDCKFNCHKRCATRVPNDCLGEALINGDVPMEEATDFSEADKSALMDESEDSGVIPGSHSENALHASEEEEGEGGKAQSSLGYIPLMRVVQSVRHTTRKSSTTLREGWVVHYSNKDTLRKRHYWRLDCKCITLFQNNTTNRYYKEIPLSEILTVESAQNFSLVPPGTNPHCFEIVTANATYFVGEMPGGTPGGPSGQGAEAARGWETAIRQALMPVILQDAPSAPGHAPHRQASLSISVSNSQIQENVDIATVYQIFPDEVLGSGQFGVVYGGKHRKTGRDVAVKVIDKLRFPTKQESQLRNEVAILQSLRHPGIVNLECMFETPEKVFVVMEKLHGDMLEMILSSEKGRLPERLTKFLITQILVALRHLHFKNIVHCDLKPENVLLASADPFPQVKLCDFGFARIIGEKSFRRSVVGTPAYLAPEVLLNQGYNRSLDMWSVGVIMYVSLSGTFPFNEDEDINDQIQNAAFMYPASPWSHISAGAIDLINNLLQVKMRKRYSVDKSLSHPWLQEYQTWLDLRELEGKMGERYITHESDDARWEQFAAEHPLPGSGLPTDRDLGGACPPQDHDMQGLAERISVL
# Mus musculus = assay: Antiinflammatory activity in C57BL/6J mouse assessed as reduction in recombinant mouse IL-6 induced serum hepcidin level at 30 mg/kg, po pretreated for 30 mins followed by IL-6 challenge measured after 4 hrs by LC-MS/MS analysis; assay type: functional, organism-based
# How it was run: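 9-week-old male C57BL/6J mice were dosed orally at 30 mg/kg (0.5% methylcellulose suspension, n = 4) 30 min before intravenous mouse IL-6. Blood was taken 4 h after IL-6 and serum hepcidin was measured. Groups were compared by t-test against saline-treated and 0.5% MC vehicle-treated groups.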
# [12] = Lipophilicity, log D of the compound; assay type: physicochemical; conditions: octanol/water
# [13] = target: Protein kinase C gamma type (Homo sapiens) (UniProt P05129); assay: Inhibition of PKC-gamma (unknown origin) at 0.45 uM relative to control
# [14] = target: T2, Protein kinase C zeta type (Homo sapiens) (UniProt Q05513); assay: Inhibition of PKC-zeta (unknown origin) at 0.45 uM relative to control
# T2 sequence (whole entry): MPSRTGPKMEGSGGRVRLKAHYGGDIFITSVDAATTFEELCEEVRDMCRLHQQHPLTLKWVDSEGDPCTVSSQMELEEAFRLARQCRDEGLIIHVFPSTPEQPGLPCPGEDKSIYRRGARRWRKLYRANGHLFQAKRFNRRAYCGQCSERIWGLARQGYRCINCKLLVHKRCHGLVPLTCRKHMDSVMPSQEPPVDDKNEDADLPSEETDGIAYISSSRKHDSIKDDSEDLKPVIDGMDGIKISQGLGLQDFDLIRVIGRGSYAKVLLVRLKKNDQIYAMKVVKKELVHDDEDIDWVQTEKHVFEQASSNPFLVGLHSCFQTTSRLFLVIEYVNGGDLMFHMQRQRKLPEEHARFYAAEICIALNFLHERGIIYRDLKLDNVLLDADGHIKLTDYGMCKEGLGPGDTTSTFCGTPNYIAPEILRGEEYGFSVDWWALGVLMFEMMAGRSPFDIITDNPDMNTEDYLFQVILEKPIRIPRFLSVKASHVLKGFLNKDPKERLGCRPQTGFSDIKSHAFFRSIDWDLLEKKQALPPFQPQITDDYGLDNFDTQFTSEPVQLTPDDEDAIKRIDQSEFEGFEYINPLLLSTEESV
# [15] = AUC in C57BL/6J mouse at 30 mg/kg, po by LC-MS/MS analysis; assay type: ADME, organism-based; conditions: in vivo
# [16] = target: Mitogen-activated protein kinase 3 (Homo sapiens) (UniProt P27361); assay: Inhibition of Erk1 (unknown origin) at 0.45 uM relative to control
# [17] = target: Calcium/calmodulin-dependent protein kinase type 1D (Homo sapiens) (UniProt Q8IU85); assay: Inhibition of CamK1d (unknown origin) at 0.45 uM relative to control
# [18] = target: Ephrin type-A receptor 3 (Homo sapiens) (UniProt P29320); assay: Inhibition of EPHA3 (unknown origin) at 0.45 uM relative to control
# [19] = target: Casein kinase I isoform delta (Homo sapiens) (UniProt P48730); assay: Inhibition of CK1-delta (unknown origin) at 0.078 uM relative to control
# Sequence of Mitogen-activated protein kinase 3 (Homo sapiens) (P27361 whole entry): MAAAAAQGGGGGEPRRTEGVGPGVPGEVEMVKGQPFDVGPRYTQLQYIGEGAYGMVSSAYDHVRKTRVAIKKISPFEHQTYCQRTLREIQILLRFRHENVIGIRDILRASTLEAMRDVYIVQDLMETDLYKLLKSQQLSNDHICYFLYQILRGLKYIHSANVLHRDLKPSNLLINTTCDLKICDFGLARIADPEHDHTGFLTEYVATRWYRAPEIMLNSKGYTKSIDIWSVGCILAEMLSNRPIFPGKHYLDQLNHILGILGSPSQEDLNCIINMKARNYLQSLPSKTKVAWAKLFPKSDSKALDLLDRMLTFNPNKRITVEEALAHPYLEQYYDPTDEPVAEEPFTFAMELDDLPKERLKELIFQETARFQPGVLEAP
# Sequence of Proto-oncogene tyrosine-protein kinase receptor Ret (Homo sapiens), P07949 [Y791F] (P07949 whole entry Y791F): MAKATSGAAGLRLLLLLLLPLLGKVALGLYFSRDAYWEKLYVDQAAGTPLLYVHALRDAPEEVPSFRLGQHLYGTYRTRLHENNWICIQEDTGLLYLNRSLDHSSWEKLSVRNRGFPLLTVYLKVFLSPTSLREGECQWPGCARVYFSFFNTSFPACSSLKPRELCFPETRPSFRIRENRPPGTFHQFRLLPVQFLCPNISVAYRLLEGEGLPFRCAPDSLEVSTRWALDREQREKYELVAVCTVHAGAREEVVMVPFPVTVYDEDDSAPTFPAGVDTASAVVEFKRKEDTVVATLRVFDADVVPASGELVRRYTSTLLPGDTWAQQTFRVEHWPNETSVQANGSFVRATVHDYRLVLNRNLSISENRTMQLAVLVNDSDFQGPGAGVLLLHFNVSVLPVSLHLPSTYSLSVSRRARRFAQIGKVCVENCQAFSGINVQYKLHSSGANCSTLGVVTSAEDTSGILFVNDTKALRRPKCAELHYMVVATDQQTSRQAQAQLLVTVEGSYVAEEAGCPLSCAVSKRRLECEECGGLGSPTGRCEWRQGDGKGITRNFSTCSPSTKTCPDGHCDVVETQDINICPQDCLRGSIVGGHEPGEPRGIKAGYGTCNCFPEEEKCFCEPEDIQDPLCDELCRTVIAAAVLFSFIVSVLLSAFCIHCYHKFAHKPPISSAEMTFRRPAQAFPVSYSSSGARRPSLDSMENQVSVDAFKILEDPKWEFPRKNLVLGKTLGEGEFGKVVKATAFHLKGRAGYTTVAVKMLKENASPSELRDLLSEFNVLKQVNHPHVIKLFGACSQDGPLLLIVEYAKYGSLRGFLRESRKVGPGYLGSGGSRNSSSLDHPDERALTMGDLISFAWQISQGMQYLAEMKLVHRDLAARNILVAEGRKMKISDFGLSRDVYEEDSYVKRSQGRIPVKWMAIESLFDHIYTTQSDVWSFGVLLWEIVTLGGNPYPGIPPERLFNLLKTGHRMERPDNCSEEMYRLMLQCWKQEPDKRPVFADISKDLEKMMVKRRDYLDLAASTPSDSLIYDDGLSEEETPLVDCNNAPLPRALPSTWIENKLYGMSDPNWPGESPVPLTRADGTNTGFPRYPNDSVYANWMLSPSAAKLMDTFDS
# Sequence of Receptor tyrosine-protein kinase erbB-4 (Homo sapiens) (Q15303 whole entry): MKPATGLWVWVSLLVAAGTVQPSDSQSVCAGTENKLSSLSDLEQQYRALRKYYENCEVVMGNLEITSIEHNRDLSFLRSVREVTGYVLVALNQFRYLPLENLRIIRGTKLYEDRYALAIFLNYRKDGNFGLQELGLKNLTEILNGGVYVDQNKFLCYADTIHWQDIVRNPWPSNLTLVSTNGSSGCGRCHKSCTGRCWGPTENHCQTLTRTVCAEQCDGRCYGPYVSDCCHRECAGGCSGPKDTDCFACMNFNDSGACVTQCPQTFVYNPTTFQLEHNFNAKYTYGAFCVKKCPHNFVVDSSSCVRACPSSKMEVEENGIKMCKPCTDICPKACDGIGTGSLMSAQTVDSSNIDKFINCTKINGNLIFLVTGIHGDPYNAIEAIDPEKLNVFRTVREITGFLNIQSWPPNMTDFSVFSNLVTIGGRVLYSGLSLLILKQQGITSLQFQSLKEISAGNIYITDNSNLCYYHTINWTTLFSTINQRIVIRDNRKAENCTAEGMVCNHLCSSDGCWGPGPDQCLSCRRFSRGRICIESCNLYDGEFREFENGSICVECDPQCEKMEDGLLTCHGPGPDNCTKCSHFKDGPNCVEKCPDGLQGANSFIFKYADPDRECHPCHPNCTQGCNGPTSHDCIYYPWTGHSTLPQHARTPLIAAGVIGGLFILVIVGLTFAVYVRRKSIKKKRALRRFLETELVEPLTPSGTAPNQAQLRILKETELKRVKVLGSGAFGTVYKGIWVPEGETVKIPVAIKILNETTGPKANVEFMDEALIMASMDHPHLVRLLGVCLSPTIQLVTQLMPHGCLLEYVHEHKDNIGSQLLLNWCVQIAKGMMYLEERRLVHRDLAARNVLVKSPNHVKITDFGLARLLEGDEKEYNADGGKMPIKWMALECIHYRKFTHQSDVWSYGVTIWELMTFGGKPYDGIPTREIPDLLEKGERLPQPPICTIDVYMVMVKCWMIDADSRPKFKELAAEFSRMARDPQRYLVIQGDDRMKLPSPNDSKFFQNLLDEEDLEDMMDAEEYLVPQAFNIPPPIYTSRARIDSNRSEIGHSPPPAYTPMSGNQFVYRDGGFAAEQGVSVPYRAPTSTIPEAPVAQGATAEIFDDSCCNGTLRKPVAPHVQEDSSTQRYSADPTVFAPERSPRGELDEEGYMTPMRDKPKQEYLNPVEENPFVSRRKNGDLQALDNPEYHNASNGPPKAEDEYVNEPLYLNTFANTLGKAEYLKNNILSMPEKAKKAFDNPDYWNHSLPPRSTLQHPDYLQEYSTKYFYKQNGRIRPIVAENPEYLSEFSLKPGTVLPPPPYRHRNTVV
# Sequence of Fibroblast growth factor receptor 4 (Homo sapiens), P22455 [V550L] (P22455 whole entry V550L): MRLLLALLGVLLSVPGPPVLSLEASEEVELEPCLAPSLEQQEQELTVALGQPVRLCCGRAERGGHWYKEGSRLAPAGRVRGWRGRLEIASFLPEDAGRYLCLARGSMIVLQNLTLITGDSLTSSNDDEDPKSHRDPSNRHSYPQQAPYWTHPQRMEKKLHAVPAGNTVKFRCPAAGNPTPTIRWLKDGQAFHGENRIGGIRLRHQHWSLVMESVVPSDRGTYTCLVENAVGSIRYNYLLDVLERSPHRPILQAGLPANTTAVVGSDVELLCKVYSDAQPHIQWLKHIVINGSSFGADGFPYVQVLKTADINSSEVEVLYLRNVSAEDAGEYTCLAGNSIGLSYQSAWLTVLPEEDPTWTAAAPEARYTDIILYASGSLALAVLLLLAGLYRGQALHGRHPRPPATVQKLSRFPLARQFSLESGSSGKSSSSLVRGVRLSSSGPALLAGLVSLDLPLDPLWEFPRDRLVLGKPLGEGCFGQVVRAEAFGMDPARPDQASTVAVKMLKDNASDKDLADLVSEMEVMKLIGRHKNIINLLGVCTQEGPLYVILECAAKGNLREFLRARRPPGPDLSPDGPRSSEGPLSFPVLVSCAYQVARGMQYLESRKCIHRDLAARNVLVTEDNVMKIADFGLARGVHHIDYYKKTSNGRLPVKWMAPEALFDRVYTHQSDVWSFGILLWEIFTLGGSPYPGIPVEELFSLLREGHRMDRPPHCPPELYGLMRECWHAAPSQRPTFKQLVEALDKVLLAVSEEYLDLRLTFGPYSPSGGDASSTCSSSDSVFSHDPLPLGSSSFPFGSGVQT
# Sequence of RAC-beta serine/threonine-protein kinase (Homo sapiens) (P31751 whole entry): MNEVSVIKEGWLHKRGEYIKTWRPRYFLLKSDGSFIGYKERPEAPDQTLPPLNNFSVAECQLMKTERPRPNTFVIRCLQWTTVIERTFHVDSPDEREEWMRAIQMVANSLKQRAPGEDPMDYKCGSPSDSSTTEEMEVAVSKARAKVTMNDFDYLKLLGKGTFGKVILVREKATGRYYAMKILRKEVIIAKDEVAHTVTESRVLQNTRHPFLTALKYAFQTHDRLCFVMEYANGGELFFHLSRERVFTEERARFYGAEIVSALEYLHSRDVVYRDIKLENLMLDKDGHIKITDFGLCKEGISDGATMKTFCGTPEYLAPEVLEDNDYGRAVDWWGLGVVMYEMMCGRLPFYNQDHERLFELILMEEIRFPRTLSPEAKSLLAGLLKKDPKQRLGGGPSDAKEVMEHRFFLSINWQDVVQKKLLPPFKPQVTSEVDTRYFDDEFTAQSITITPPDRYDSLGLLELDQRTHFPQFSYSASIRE
# Sequence of Casein kinase I isoform gamma-2 (Homo sapiens) (P78368 whole entry, looked up, canonical isoform): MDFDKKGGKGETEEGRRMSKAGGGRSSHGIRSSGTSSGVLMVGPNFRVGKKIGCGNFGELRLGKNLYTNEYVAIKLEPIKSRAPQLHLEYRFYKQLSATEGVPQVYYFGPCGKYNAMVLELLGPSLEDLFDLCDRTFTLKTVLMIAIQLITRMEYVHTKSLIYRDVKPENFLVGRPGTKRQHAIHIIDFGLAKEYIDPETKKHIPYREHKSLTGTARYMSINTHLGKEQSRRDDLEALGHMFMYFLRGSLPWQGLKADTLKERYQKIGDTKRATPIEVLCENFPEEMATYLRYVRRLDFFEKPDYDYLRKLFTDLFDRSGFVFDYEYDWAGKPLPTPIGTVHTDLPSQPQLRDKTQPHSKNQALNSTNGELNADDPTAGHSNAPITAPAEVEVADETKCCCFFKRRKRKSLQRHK
# Sequence of Calcium/calmodulin-dependent protein kinase type 1D (Homo sapiens) (Q8IU85 whole entry, looked up): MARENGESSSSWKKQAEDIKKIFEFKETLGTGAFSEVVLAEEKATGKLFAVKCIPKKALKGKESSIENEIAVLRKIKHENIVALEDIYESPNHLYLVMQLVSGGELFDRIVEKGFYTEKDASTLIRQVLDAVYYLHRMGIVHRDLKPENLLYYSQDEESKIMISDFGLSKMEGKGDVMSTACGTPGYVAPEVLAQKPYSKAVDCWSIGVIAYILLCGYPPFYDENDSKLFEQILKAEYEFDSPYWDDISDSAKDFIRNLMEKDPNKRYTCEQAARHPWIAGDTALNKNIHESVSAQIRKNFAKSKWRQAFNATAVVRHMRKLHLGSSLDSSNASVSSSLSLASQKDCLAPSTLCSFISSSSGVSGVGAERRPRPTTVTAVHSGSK
SMILES,IC50 (HepG2) [µM],Cmax [3] [ng/mL],"remaining at 0.5 h, 1 µM [5] [%]",Tmax [9] [h],Activity (Mus musculus),logD [12],AUC [15] [ng·h/mL],further results
Cc1[nH]nc(C2CC2)c1-c1ccc2c(NC(=O)C3CC3)noc2c1,0.29,,,,,,,inhibition [1]: 3%; inhibition [2]: -10%
Cc1n[nH]c(C)c1-c1ccc2c(NC(=O)c3ccc(N4CCN(C)CC4)cc3)n[nH]c2c1,0.23,920,80,3.25,Active,2.4,2550,inhibition [4]: 0.7%; inhibition [6]: 58.7%; inhibition [7]: 0.3%; inhibition [8]: 2.7%; inhibition [10]: 76%; inhibition [11]: 6.7%; inhibition [13]: 18.7%; inhibition [14]: 7%; inhibition [16]: 1.3%; inhibition [17]: 0.7%; inhibition [18]: 5%
COC(=O)Nc1noc2cc(-c3c(-c4ccccn4)n[nH]c3C)ccc12,0.039,9170,87,1,Active,2.5,36200,inhibition [19]: 10.7%

# — ChEMBL document CHEMBL4052759, “Discovery of DS79182026: A potent orally active hepcidin production inhibitor” (Bioorg Med Chem Lett, 2017)
